Results from ChEMBL document CHEMBL1667761, “3-benzylamino-β-carboline derivatives induce apoptosis through G2/M arrest in human carcinoma cells HeLa S-3” (Eur J Med Chem, 2011).
Active and inactive are the calls of the source. The rule behind the calls is not given here.

Tests used:
[1] = Antitumor activity against human HeLaS3 cells after 24 to 72 hrs by MTT assay; type: functional, cell-based, HeLa S3
Outline: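 HeLa S-3 cells (MEM, 10% FBS, HEPES, NEAA, 2 mM L-glutamine, 5% CO2, 37 °C) seeded at 2 × 10⁴ cells/ml and cultured 3 h before exposure for 24–72 h at 37 °C. MTT (2 mg/ml) added for 4 h at 37 °C, formazan dissolved in DMSO, A540 read. Viability is expressed as % of control. IC50 is the concentration giving 50% growth inhibition, mean ± S.D. of four independent experiments run in triplicate.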

HeLa S3 [2] = assay: Induction of apoptosis in human HeLaS3 cells assessed as DNA fragmentation after 48 hrs by agarose gel electrophoresis; type: functional, cell-based
Outline: (§1)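 HeLa S-3 cells exposed for 12–48 h, then pellets lysed in 0.6% sarcosine, 20 mM Tris-HCl pH 7.4, 20 mM EDTA. Lysate treated with RNase A for 2 h at 50 °C, then proteinase K overnight at 50 °C. DNA extracted with phenol/chloroform, run on 2% agarose in TAE at 50 V, stained with ethidium bromide, and visualised under UV.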

[3] = Cell cycle arrest in human HeLaS3 cells assessed as accumulation at S phase at 1 uM after 6 hrs by flow cytometry; type: functional, cell-based; conditions: HeLa S3
Outline: (§2)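 HeLa S-3 cells exposed for 6, 12 or 24 h. Cells washed twice in ice-cold PBS, fixed in ice-cold 70% ethanol, and resuspended with 0.1 mg/ml RNase. Stained with […] PI and analysed by flow cytometry. Phase distribution (sub-G1, G1, S, G2/M) is reported as percentage of cells. Controls were untreated.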

[4] = Cell cycle arrest in human HeLaS3 cells assessed as accumulation at G1 phase at 1 uM after 6 hrs by flow cytometry; type: functional, cell-based; conditions: HeLa S3; outline: as §2
HeLa S3 [5] = assay: Induction of apoptosis in human HeLaS3 cells assessed as DNA fragmentation after 24 hrs by agarose gel electrophoresis; type: functional, cell-based; outline: as §1
[6] = Cell cycle arrest in human HeLaS3 cells assessed as accumulation at G1 phase at 5 uM after 12 hrs by flow cytometry; type: functional, cell-based; conditions: HeLa S3; outline: as §2
[7] = Cell cycle arrest in human HeLaS3 cells assessed as accumulation at G1 phase at 1 uM after 24 hrs by flow cytometry; type: functional, cell-based; conditions: HeLa S3; outline: as §2
[8] = Cell cycle arrest in human HeLaS3 cells assessed as accumulation at G2/M phase at 5 uM after 6 hrs by flow cytometry; type: functional, cell-based; conditions: HeLa S3; outline: as §2
HeLa S3 [9] = assay: Induction of apoptosis in human HeLaS3 cells assessed as appearance of fragmented nuclei at 10 times IC50 after 48 hrs by Hoechst staining; type: functional, cell-based
Outline: (§3)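 Stained with Hoechst 33342 (1 µg/ml) for 40 min at 37 °C. Nuclei were examined by confocal laser microscopy, and apoptosis was scored from chromatin condensation and fragmented nuclei.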

[10] = Cell cycle arrest in human HeLaS3 cells assessed as accumulation at sub-G1 phase at 1 uM after 12 hrs by flow cytometry; type: functional, cell-based; conditions: HeLa S3; outline: as §2
[11] = Cell cycle arrest in human HeLaS3 cells assessed as accumulation at S phase at 5 uM after 12 hrs by flow cytometry; type: functional, cell-based; conditions: HeLa S3; outline: as §2
[12] = Cell cycle arrest in human HeLaS3 cells assessed as accumulation at sub-G1 phase at 5 uM after 24 hrs by flow cytometry; type: functional, cell-based; conditions: HeLa S3; outline: as §2
[13] = Cell cycle arrest in human HeLaS3 cells assessed as accumulation at G1 phase at 1 uM after 12 hrs by flow cytometry; type: functional, cell-based; conditions: HeLa S3; outline: as §2
[14] = Cell cycle arrest in human HeLaS3 cells assessed as accumulation at G2/M phase at 1 uM after 12 hrs by flow cytometry; type: functional, cell-based; conditions: HeLa S3; outline: as §2
[15] = Cell cycle arrest in human HeLaS3 cells assessed as accumulation at G2/M phase at 5 uM after 12 hrs by flow cytometry; type: functional, cell-based; conditions: HeLa S3; outline: as §2
[16] = Cell cycle arrest in human HeLaS3 cells assessed as accumulation at S phase at 1 uM after 24 hrs by flow cytometry; type: functional, cell-based; conditions: HeLa S3; outline: as §2
[17] = Cell cycle arrest in human HeLaS3 cells assessed as accumulation at sub-G1 phase at 5 uM after 6 hrs by flow cytometry; type: functional, cell-based; conditions: HeLa S3; outline: as §2
[18] = Cell cycle arrest in human HeLaS3 cells assessed as accumulation at S phase at 1 uM after 12 hrs by flow cytometry; type: functional, cell-based; conditions: HeLa S3; outline: as §2
HeLa S3 [19] = assay: Induction of apoptosis in human HeLaS3 cells assessed as appearance of fragmented nuclei at 5 times IC50 after 48 hrs by Hoechst staining; type: functional, cell-based; outline: as §3
[20] = Cell cycle arrest in human HeLaS3 cells assessed as accumulation at G2/M phase at 5 uM after 24 hrs by flow cytometry; type: functional, cell-based; conditions: HeLa S3; outline: as §2
[21] = Cell cycle arrest in human HeLaS3 cells assessed as accumulation at G2/M phase at 1 uM after 24 hrs by flow cytometry; type: functional, cell-based; conditions: HeLa S3; outline: as §2
[22] = Cell cycle arrest in human HeLaS3 cells assessed as accumulation at G1 phase at 5 uM after 6 hrs by flow cytometry; type: functional, cell-based; conditions: HeLa S3; outline: as §2
[23] = Cell cycle arrest in human HeLaS3 cells assessed as increase in cdc2 protein level at 5 times IC50 by Western blot method; type: functional, cell-based; conditions: HeLa S3
Outline: (§4)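 HeLa S-3 cells treated for 24 h at 5-fold the IC50, alongside non-treated controls. Cells lysed in RIPA buffer (pH 8.0) with protease inhibitors and the whole-cell extract separated by SDS-PAGE, then transferred to PVDF. Blots blocked in 5% skim milk/TTBS and probed with anti-cdc2, cdk2 or cleaved caspase-3 antibodies (1:1000). β-actin (1:5000) served as loading control. Detection by HRP secondary antibody and ECL.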

[24] = Cell cycle arrest in human HeLaS3 cells assessed as effect on cdk2 protein level at 5 times IC50 by Western blot method; type: functional, cell-based; conditions: HeLa S3; outline: as §4
[25] = Cell cycle arrest in human HeLaS3 cells assessed as accumulation at S phase at 5 uM after 24 hrs by flow cytometry; type: functional, cell-based; conditions: HeLa S3; outline: as §2
HeLa S3 [26] = assay: Induction of apoptosis in human HeLaS3 cells assessed as cleaved caspase-3 at 5 times IC50 by Western blot method; type: functional, cell-based; outline: as §4
[27] = Cell cycle arrest in human HeLaS3 cells assessed as accumulation at S phase at 5 uM after 6 hrs by flow cytometry; type: functional, cell-based; conditions: HeLa S3; outline: as §2
[28] = Cell cycle arrest in human HeLaS3 cells assessed as accumulation at sub-G1 phase at 1 uM after 6 hrs by flow cytometry; type: functional, cell-based; conditions: HeLa S3; outline: as §2
[29] = Cell cycle arrest in human HeLaS3 cells assessed as accumulation at sub-G1 phase at 5 uM after 12 hrs by flow cytometry; type: functional, cell-based; conditions: HeLa S3; outline: as §2
[30] = Cell cycle arrest in human HeLaS3 cells assessed as accumulation at G1 phase at 5 uM after 24 hrs by flow cytometry; type: functional, cell-based; conditions: HeLa S3; outline: as §2
[31] = Cell cycle arrest in human HeLaS3 cells assessed as accumulation at G2/M phase at 1 uM after 6 hrs by flow cytometry; type: functional, cell-based; conditions: HeLa S3; outline: as §2
[32] = Cell cycle arrest in human HeLaS3 cells assessed as accumulation at sub-G1 phase at 1 uM after 24 hrs by flow cytometry; type: functional, cell-based; conditions: HeLa S3; outline: as §2

## CC(C)(C)OC(=O)NCCOc1cccc(CNc2cc3c(cn2)[nH]c2ccccc23)c1
[1]; Homo sapiens, HeLa S3
  IC50: 16 µM

## C[n+]1cc2[nH]c3ccccc3c2cc1NCc1ccccc1 [listing 1 of 4 here]
[1]; hela s3
  IC50: 99 µM

## C[n+]1cc2[nH]c3ccccc3c2cc1NCc1ccccc1 [listing 2 of 4 here]
[1]; hela s3
  IC50: 0.54 µM

## C[n+]1cc2[nH]c3ccccc3c2cc1NCc1ccccc1 [listing 3 of 4 here]
HeLa S3 [2]
  Activity: Active
[3]
  Activity: 21.9%
[4]
  Activity: 31.5%
HeLa S3 [5]
  Activity: inactive
[6]
  Activity: 6.1%
[7]
  Activity: 38.4%
[8]
  Activity: 50.5%
HeLa S3 [9]
  Activity: Active
[10]
  Activity: 10.3%
[11]
  Activity: 10%
[12]
  Activity: 6.9%
[13]
  Activity: 7.8%
[14]
  Activity: 73.5%
[15]
  Activity: 78.5%
[16]
  Activity: 13.6%
[17]
  Activity: 2.8%
[18]
  Activity: 8.7%
HeLa S3 [19]
  Activity: Active
[20]
  Activity: 82.3%
[21]
  Activity: 13.8%
[22]
  Activity: 29.7%
[23]
  Activity: Active
[24]
  Activity: inactive
[25]
  Activity: 3.6%
HeLa S3 [26]
  Activity: Active
[27]
  Activity: 13.8%
[28]
  Activity: 4.7%
[29]
  Activity: 3.2%
[30]
  Activity: 4.4%
[31]
  Activity: 46.1%
[32]
  Activity: 34.6%

## Oc1cccc(CNc2cc3c(cn2)[nH]c2ccccc23)c1
[3]
  Activity: 20%
[4]
  Activity: 36.2%
HeLa S3 [5]
  Activity: Active
[6]
  Activity: 7.2%
[7]
  Activity: 58.5%
[8]
  Activity: 52.9%
[1]; Homo sapiens, HeLa S3
  IC50: 0.92 µM
HeLa S3 [9]
  Activity: Active
[10]
  Activity: 9.5%
[11]
  Activity: 8.9%
[12]
  Activity: 21.3%
[13]
  Activity: 48.8%
[14]
  Activity: 31.3%
[15]
  Activity: 76.7%
[16]
  Activity: 17.4%
[17]
  Activity: 3.5%
[18]
  Activity: 10.7%
HeLa S3 [19]
  Activity: Active
[20]
  Activity: 53.3%
[21]
  Activity: 17.1%
[22]
  Activity: 27.3%
[23]
  Activity: Active
[24]
  Activity: inactive
[25]
  Activity: 6.8%
HeLa S3 [26]
  Activity: Active
[27]
  Activity: 14.1%
[28]
  Activity: 8.2%
[29]
  Activity: 5.9%
[30]
  Activity: 15.8%
[31]
  Activity: 36.3%
[32]
  Activity: 7.5%

## COC(=O)c1ccc(CNc2cc3c(cn2)[nH]c2ccccc23)cc1
[1]; Homo sapiens, HeLa S3
  IC50: 45 µM

## C[n+]1cc2[nH]c3ccccc3c2cc1NCc1ccccc1 [listing 4 of 4 here]
[1]; hela s3
  IC50: 9.9 µM

## COC(=O)c1cccc(CNc2cc3c(cn2)[nH]c2ccccc23)c1
[1]; Homo sapiens, HeLa S3
  IC50: 17 µM

## CC(C)CNc1cc2c(cn1)[nH]c1ccccc12
[1]; Homo sapiens, HeLa S3
  IC50: 13 µM
